Data taken from ChEMBL document CHEMBL4610063, “Mangiferin: A promising natural xanthone from Mangifera indica for the control of acyclovir - resistant herpes simplex virus 1 infection” (Bioorg Med Chem, 2020).
The source made the active and inactive calls. The calls are words filed in the database; no cut-off is given here.

How the values were obtained:
Human alphaherpesvirus 1 [1] = assay: Antiviral activity against ACV-resistant Herpes simplex virus 1 AR-29 infected in African green monkey Vero cells assessed as inhibition of viral infection at 25 ug/ml measured after 72 hrs by crystal violet staining based plaque reduction assay relative to control; type: functional; conditions: Human alphaherpesvirus 1, AR-29, Vero
Procedure, shortened: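 Plaque reduction in Vero cells. Mangiferin at 3.12, 6.25, 12.5 or 25 μg/mL is added at infection (0 h) with HSV-1 (10^5 PFU/mL). Agarose overlay with 25 mM MgCl2, 72 h at 37 °C/5% CO2, 20% formaldehyde fix, 0.5% crystal violet stain. %VI is taken against virus control. IC50 comes from linear regression of inhibition curves. Triplicate independent experiments.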

Human alphaherpesvirus 1 [2] = assay: Antiviral activity against ACV-resistant Herpes simplex virus 1 AR-29 infected in African green monkey Vero cells assessed as suppression of viral replication by measuring reduction in ICP4 production at 12.5 ug/ml measured after 24 hrs by immunofluorescence assay relative to control; type: functional; parameters: scale not given: the % may be the effect or the level left
Procedure, shortened: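 Vero cells on coverslips, infected with HSV-1 AR-29 and given mangiferin (1.56–12.5 μg/mL) at 0 h. At 24 h they are acetone-fixed (−20 °C, 20 min) and blocked with 2% skim milk. Stained with mouse anti-ICP4 and FITC anti-mouse IgG. 100 cells per coverslip are scored by fluorescence microscopy, inhibition relative to infected untreated cells. Duplicate experiments.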

Human alphaherpesvirus 1 [3] = assay: Antiviral activity against ACV-sensitive Herpes simplex virus 1 KOS infected in female Balb/c mouse assessed as reduction in ulcerated lesion at 0.7% w/w applied topically 5 times a day at 3 hrs interval for 10 days measured on day 2 to day 7 post infection; type: functional, organism-based; conditions: strain KOS
Procedure, shortened: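 Balb/c mice (5 weeks, 22–27 g; six per group, sexes tested separately) had the right mid-flank depilated under i.p. anaesthesia and needle-scarified 24 h later. They were inoculated with 70 μL HSV-1 KOS (10^5 PFU/mL). From 4 h post-infection, O/W emulsion with 0.7% w/w mangiferin or ACV cream (50 mg/g) was applied topically 5 times daily for 10 days. Lesions were scored daily.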

Human alphaherpesvirus 1 [4] = assay: Antiviral activity against ACV-resistant Herpes simplex virus 1 AR-29 infected in male Balb/c mouse assessed as reduction in ulcerated lesion at 0.7% w/w applied topically 5 times a day at 3 hrs interval for 10 days measured on day 7 post infection; type: functional, organism-based
Procedure, shortened: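 Balb/c mice, 5 weeks old, six per group. Right mid-flank depilated under i.p. anaesthesia, needle-scarified 24 h later and inoculated with 70 μL HSV-1 AR-29 (10^5 PFU/mL). Topical 0.7% w/w O/W emulsion or ACV cream (50 mg/g) starts 4 h post-infection, 5 times daily for 10 days. Lesions are scored daily.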

[5] = Toxicity in Balb/c mouse infected with ACV-sensitive Herpes simplex virus 1 KOS assessed as death at 0.7% w/w applied topically 5 times a day at 3 hrs interval for 10 days measured on day 10 post infection; conditions: in vivo, topical_or_ocular
Human alphaherpesvirus 1 [6] = assay: Antiviral activity against ACV-resistant Herpes simplex virus 1 AR-29 infected in male Balb/c mouse assessed as change in dermis thickness at 0.7% w/w applied topically 5 times a day at 3 hrs interval for 10 days measured on day 10 post infection by H and E staining based histological analysis; type: functional, organism-based

With `O=c1c2cc(O)c(O)cc2oc2cc(O)c([C@@H]3O[C@H](CO)[C@@H](O)[C@H](O)[C@H]3O)c(O)c12` [MANGIFERIN] the inhibition at 25 µg/mL (Human alphaherpesvirus 1 [1]) was 100%, the Activity (Human alphaherpesvirus 1 [2]) was 54.1% and the Activity (Human alphaherpesvirus 1 [3]) was “inactive”. For the same compound, the Activity (Human alphaherpesvirus 1 [4]) was “Active”, the Activity [5] was “Non-Toxic” and the Activity (Human alphaherpesvirus 1 [6]) was “inactive”.
